In ChEMBL document CHEMBL1130325, “Novel non-nucleoside inhibitors of human immunodeficiency virus type 1 reverse transcriptase. 6. 2-Indol-3-yl- and 2-azaindol-3-yl-dipyridodiazepinones” (J Med Chem, 1997):

Columns and labels:
[1] = target: Human immunodeficiency virus type 1 reverse transcriptase (Human immunodeficiency virus 1, UniProt Q72547, G190A); assay: Inhibition against HIV-1 mutant G190A reverse transcriptase […]
[2] = target: Human immunodeficiency virus type 1 reverse transcriptase (Human immunodeficiency virus 1) (UniProt Q72547); assay: Inhibition against HIV-1 wild type reverse transcriptase […]
[3] = target: Human immunodeficiency virus type 1 reverse transcriptase (Human immunodeficiency virus 1, UniProt Q72547, Y188L); assay: Inhibitory concentration against HIV-1 mutant Y188L reverse transcriptase
How it was run: (§1)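 HIV-1 RT is at 0.63 nM in 50 mM Tris pH 7.8 with 4 mM DTT, 60 mM NaCl, 2 mM MgCl2, 0.02% Chaps, 4.8 μg/mL poly(rC)/oligo(dG) and 0.45 μM [3H]dGTP. Incubation is 30 min at room temperature in triplicate wells; [3H] incorporation is read after acid precipitation, minus EDTA background.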

[4] = system: Human immunodeficiency virus type 1 reverse transcriptase (Human immunodeficiency virus 1), Q72547 [[…]]; assay: Inhibition against HIV-1 mutant Y188L reverse transcriptase at 1 mM
[5] = target: Human immunodeficiency virus type 1 reverse transcriptase (Human immunodeficiency virus 1, UniProt Q72547); assay: Inhibitory concentration against HIV-1 wild type reverse transcriptase; how it was run: as §1
[6] = target: Human immunodeficiency virus type 1 reverse transcriptase (Human immunodeficiency virus 1, UniProt Q72547, V106A); assay: Inhibition against HIV-1 mutant V106A reverse transcriptase […]
[7] = target: Human immunodeficiency virus type 1 reverse transcriptase (Human immunodeficiency virus 1, UniProt Q72547, P236L); assay: Inhibition against HIV-1 mutant P236L reverse transcriptase […]
[8] = target: Human immunodeficiency virus type 1 reverse transcriptase (Human immunodeficiency virus 1, UniProt Q72547, K103N); assay: Inhibition against HIV-1 mutant K103N reverse transcriptase […]
[9] = system: Human immunodeficiency virus type 1 reverse transcriptase (Human immunodeficiency virus 1), Q72547 [Y181C]; assay: Inhibition against HIV-1 mutant Y181C reverse transcriptase at 1 mM
[10] = target: Human immunodeficiency virus type 1 reverse transcriptase (Human immunodeficiency virus 1, UniProt Q72547, Y181C); assay: Inhibitory concentration against HIV-1 mutant Y181C reverse transcriptase; how it was run: as §1

Structure (SMILES)	IC50 [1] [nM]	inhibition [2] [%]	IC50 [3] [nM]	inhibition [4] [%]	IC50 [5] [nM]	IC50 [6] [nM]	IC50 [7] [nM]	IC50 [8] [nM]	inhibition [9] [%]	IC50 [10] [nM]
CCN1c2ncccc2C(=O)N(C)c2ccc(-c3c[nH]c4ccc(OC)cc34)nc21	600	61	730	58	200	3090	404	935	45	230
CCN1c2ncccc2C(=O)N(C)c2ccc(-c3c[nH]c4cnccc34)nc21	19	94	384	64	44	228	< 1	32	81	98
CCN1c2ncccc2C(=O)N(C)c2ccc(-c3c[nH]c4cccnc34)nc21	–	21	–	37	–	–	–	–	18	–
CCN1c2ncccc2C(=O)N(C)c2ccc(-c3c[nH]c4ccccc34)nc21	12	96	90	72	28	49	79	97	93	28
CCN1c2ncccc2C(=O)N(C)c2ccc(-c3c[nH]c4ccc(F)cc34)nc21	–	63	–	17	706	–	–	–	59	555
CCN1c2ncccc2C(=O)N(C)c2ccc(-c3c[nH]c4ccncc34)nc21	–	87	–	3	130	–	–	–	66	222
CCN1c2ncccc2C(=O)N(C)c2ccc(-c3c[nH]c4ncccc34)nc21	–	76	1300	39	210	–	–	–	70	200
CCN1c2ncccc2C(=O)N(C)c2ccc(-c3cc[nH]c3)nc21	320	95	100	78	33	1000	–	–	91	50
